Most compounds without a hit are left out; they make up all but 3.4% or so of the library.
MC4R antag cAMP = MC4R antagonists of cAMP signaling, primary screen, cell-based, TR-FRET, antagonist arm of biased-ligand search; 360,000 compounds, 0.48% hits; MC4R-expressing cells, MTII-stimulated cAMP, LANCE TR-FRET; Melanocortin receptor 4 (Homo sapiens), P32245; inhibition, % at 6.5 µM; AID 540295, 2011;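 active = inhibition above its plate's cutoff, the mean of tested wells on that plate plus 3 SD, cut at about 29% in these data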;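 note: 0% = Melanotan II alone and 100% = Melanotan II plus saturating MCL0020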
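System – human MC4R-expressing U2OS cells · Also added – Melanotan II · Dosing – one concentration, 6.5 µM nominal · Timing – 30-min compound, 1-h challenge, 1-h detection, room temperature · Measured by – Eu-cAMP/anti-cAMP TR-FRET, emission 671 nm · Replicates – singlicate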
MC4R barr agon = MC4R agonists recruiting beta-arrestin, primary screen, cell-based, luminescence, agonist arm of biased-ligand search; Melanocortin receptor 4 (Homo sapiens), P32245; U2OS MC4R beta-arrestin complementation; percent of melanotan II response, DMSO zero; activation, % at 8.9 µM; 360,000 compounds, 0.98% hits; AID 540308, 2011;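 active = activation above a per-plate cutoff, the mean activation of sample wells on that plate plus 3 SD, cut at about 8% in these data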
TMEM16A act = TMEM16A chloride channel activators or potentiators, primary screen, cell-based, HTS; AID 623877, 2012; Anoctamin-1 (Mus musculus), Q8BHY3; 340,000 compounds, 0.3% hits; B-score at 10 µM; HEK293 TMEM16A/YFP-H148Q/I152L, iodide quench fluorescence; stronger effect = lower value;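 active = fluorescence-ratio B-score plate-corrected deviation score at least 3 library SD below zero, with starting fluorescence score within 5 deviations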;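 note: channel opened by trigger with iodide after compound preincubation; score built on the fluorescence ratio of max minus min over baseline; more negative score means more quench and so TMEM16A activation or potentiation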
m5-HT2A agonist = mouse Htr2a agonists via beta-arrestin recruitment, primary screen, cell-based, luminescence; 5-hydroxytryptamine receptor 2A (Mus musculus), P35363; CHO-K1 mHTR2A beta-arrestin complementation; percent of 30 µM serotonin response; 360,000 compounds, 0.66% hits; activation, % at 7.6 µM; AID 624169, 2012;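 active = activation above a run cutoff, the mean activation of all tested compounds plus 3 SD, cut at about 14% in these data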;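 note: 0% = plate median of compound wells and 100% = 30 µM serotonin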
Target sequence (P35363 whole entry, looked up): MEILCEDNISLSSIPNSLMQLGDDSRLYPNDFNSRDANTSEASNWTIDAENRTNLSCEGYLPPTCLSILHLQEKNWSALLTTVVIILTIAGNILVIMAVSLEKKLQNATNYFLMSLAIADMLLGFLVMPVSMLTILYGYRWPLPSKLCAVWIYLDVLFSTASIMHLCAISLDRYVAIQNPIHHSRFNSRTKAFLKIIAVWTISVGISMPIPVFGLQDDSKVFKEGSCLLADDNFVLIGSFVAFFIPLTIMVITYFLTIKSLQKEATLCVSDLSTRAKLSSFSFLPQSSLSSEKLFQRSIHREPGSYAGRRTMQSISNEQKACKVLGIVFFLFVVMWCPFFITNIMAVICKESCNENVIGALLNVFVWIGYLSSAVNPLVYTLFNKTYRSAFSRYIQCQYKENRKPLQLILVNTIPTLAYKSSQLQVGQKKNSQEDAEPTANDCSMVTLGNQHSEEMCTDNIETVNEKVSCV
ANO1 block = TMEM16A chloride channel inhibitors, primary screen, cell-based, HTS. normalized B-score (activity score, 25-100; higher = stronger inhibition) at 10 µM. Anoctamin-1 (Mus musculus), Q8BHY3. HEK293 TMEM16A/YFP iodide influx fluorescence, ionomycin. 310,000 compounds, 1.2% hits;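 active = ratio plate-corrected score three or more library SD toward inhibition, starting fluorescence score within five deviations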;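 note: score derived from kinetic fluorescence span divided by baseline fluorescence per well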
beta cell repl = inducers of MIN6 beta-cell proliferation, primary screen, ATP luminescence, uHTS; MIN6 cells proliferation, ATPlite luminescence, 48 h; cells starved in 0.2% serum; 100% = growth in 10% serum; proliferation, % at 10 µM; 330,000 compounds, 0.29% hits;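 active = compounds whose signal lies at least 3.5 SD above the mean of all wells on their plate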;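 note: 0% = DMSO-treated cells in low-serum medium and 100% = 10% serum control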
MC4R barr ag = MC4R beta-arrestin agonists, retest, confirmation, cell-based, luminescence, U2OS; activation, % at 8.9 µM; U2OS MC4R beta-arrestin recruitment; scaled DMSO 0%, Melanotan II 100%; 2,400 compounds, 31% hits; shares compounds with MC4R barr agon;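 active = mean activation across replicates above the hit cutoff set in the earlier primary screen, cut at about 8% in these data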
MOR-DOR barr ag = agonists of MOR-DOR heterodimerization, counter-screen for MC4R biased agonist project, cell-based, luminescence; shares compounds with MC4R barr agon; U2OS PathHunter beta-arrestin, beta-gal luminescence; percent of deltorphin B response, DMSO zero; activation, % at 9.2 µM; 2,400 compounds, 5.8% hits; AID 602194, 2012;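 active = mean activation across replicates exceeds the hit threshold derived in the earlier primary screen, cut at about 18% in these data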;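 note: 100% = deltorphin B at 0.9 µM final and 0% = DMSO alone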
TMEM16A reconf = TMEM16A chloride channel inhibitors, confirmation, cell-based, re-confirmation. inhibition, % at 10 µM. 2,300 compounds, 39% hits. shares compounds with ANO1 block. HEK293 TMEM16A/YFP-H148Q, iodide quench fluorescence; ionomycin added to raise cell calcium;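 active = mean duplicate percent inhibition, scaled so buffer wells are 0 and the reference blocker 100, over three buffer SD above buffer mean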
TMEM16A Ca cntr = calcium mobilization in TMEM16A/YFP HEK293 cells, confirmation, counter-screen for TMEM16A inhibitor project | shares compounds with ANO1 block | Fluo4 calcium mobilization | calcium response (% of ionomycin), % at 10 µM | 2,300 compounds, 2% hits | AID 652231, 2013;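 active = duplicate-averaged calcium signal over 20% of the ionomycin maximum, relative to buffer baseline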;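 note: each well's signal is peak minus trough fluorescence divided by its pre-addition baseline; 0% = buffer wells and 100% = ionomycin wells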
Parental YFP cnt = iodide YFP quench changes in parental YFP-HEK293, counter-screen for TMEM16A inhibitor project, cell-based; 2,300 tested, under 10 active; shares compounds with ANO1 block; YFP ratio F(max-min)/F0 at 10 µM; ionomycin;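 active = yellow fluorescent protein signal ratio exceeding the buffer control mean by over 5 SD of those controls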;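 note: ratio is mean of duplicate wells from kinetic YFP trace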
ClC-1 rat inh = ClC-1 chloride channel inhibition, selectivity assay for TMEM16A inhibitor project, cell-based, voltage-dependent ClC-1 | shares compounds with ANO1 block | CHO ClC-1-YFP, iodide influx fluorescence quench; iodide control reads 0, buffer control 100 | ratio percent, % at 10 µM | 2,300 tested, under 10 active | AID 652236, 2013;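 active = duplicate-mean ratio percent above the mean of iodide-only control wells, which defines zero, plus 5 of their SD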;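 note: higher percent means stronger block of ClC-1 iodide influx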
The depositor's hits bear a star; i = inactive; . = not tested or not shown.

SMILES	MC4R antag cAMP	MC4R barr agon	TMEM16A act	m5-HT2A agonist	ANO1 block	beta cell repl	TMEM16A reconf	TMEM16A Ca cntr	Parental YFP cnt	ClC-1 rat inh	others
ClCCN(CCCl)c1ccc(C=NNc2ncccn2)cc1	-13	-3	i	-4	.	.	.	.	.	.
CCOc1ccc(-n2c(O)c(C=Nc3ccc(N(CC)CC)cc3)c(=O)[nH]c2=O)cc1	10	0	i	6	i	-4	28%*	i	-0.68	-10
CCOC(=O)[C@]12Cc3ccccc3[C@H]1N(CCC(=O)OC)C(=O)c1ccccc12	.	.	.	-2	.	.	.	.	.	.
COc1cc(O)cc2c1cc([N+](=O)[O-])c1c(C(=O)O)cc3c(c12)OCO3	15	-2	i	-4	.	3	.	.	.	.
COc1ccc(C(=O)N/N=C/C23CC[C@@H](O)CC2(O)CC[C@@H]2[C@@H]3CCC3(C)C(C4=CC(=O)OC4)CCC23O)cc1 (stereo partly specified)	2	6	i	-1	i	-4	.	.	.	.
Fc1ccc(CCNCc2ccc(Br)cc2)cc1	4	1	i	-4	i	-4	.	.	.	.
CCC1=Nc2cc(C(=O)N3CCC4(CC3)OCCO4)ccc2Sc2ccc(Br)cc21	2	-2	i	1	100*	-4	i	i	-0.98	-8
CCOC(=O)c1cccc(C2=C(CNC(=O)c3ccc([N+](=O)[O-])cc3)[C@H]3CC[C@@H](C2)N3Cc2ccccc2)c1	3	-1	.	-7	.	.	.	.	.	.
Nc1c(C(=O)OC2CCCCC2)c2nc3ccccc3nc2n1CC1CCCO1 (stereo unspecified)	3	-2	i	-1	100*	-3	i	i	-1.1	-4
Cc1ccc(OC(=O)N(C)C[C@H]2OCc3cnnn3CCCC(=O)N([C@@H](C)CO)C[C@H]2C)cc1	-3	-1	.	-4	.	.	.	.	.	.
CC(=O)c1cn(Cc2ccccc2C#N)c2ccccc12	18	-1	i	0	25*	-6	i	i	-0.98	-20
Oc1cc(Cl)ccc1Oc1ccc(Cl)cc1Cl	7	-1	i	6	100*	-6	70%*	i	-0.96	-19
Cc1[nH]c2ccc(OC(F)(F)F)cc2c1CCNCc1cccc([N+](=O)[O-])c1	-8	2	i	-5	25*	-5	i	i	-1.1	-8
CCOC(=O)C(O)(c1ccc(NC(=S)NC(=O)c2ccc(Cl)cc2Cl)c(C)c1)C(F)(F)F (stereo unspecified)	8	3	i	-3	25*	-3	54%*	i	-0.82	-6
CCOc1ccc(-n2c(O)c(C=Nc3ccc(NC(C)=O)cc3)c(=O)[nH]c2=O)cc1	4	0	i	0	i	0	.	.	.	.
CCc1nc2ccc(Br)cc2c(=O)n1-c1ccccc1C(F)(F)F	-3	2	i	-2	i	-2	.	.	.	.
CC(=NCCN1CCOCC1)c1c(O)n(Cc2ccccc2)c(=O)[nH]c1=O	-2	3	i	1	i	-1	.	.	.	.
CCOC(=O)[C@]12Cc3cc(C)ccc3[C@H]1N(C1CCCCC1)C(=O)c1cc(OC)ccc12	.	.	.	3	.	.	.	.	.	.
CC1N=C(c2ccccc2Cl)c2cc(Br)ccc2NC1=O (stereo unspecified)	2	-1	i	9	i	-2	.	.	.	.
Nc1cccc(SC2CC(=O)N(c3ccc(Cl)cc3C(=O)c3ccccc3)C2=O)c1 (stereo unspecified)	-5	9.7*	.	4	.	.	.	.	.	.	MC4R barr ag=4;MOR-DOR barr ag=9
CCC(C)NC(=O)CCC(=O)OC1O[C@H]2OC3(C)CC[C@H]4[C@H](C)CCC(C1C)C24OO3 (stereo partly specified)	14	1	i	-4	i	.	.	.	.	.
Cc1ccc(N(C)C(=O)Oc2ccc(C(=O)c3ccc(Cl)cc3)cc2)cc1	-4	0	i	3	25*	-3	i	i	-1.1	-4
O=C(c1ccc(C(F)(F)F)cc1)C1CCCN(Cc2ccncc2)C1 (stereo unspecified)	-8	-2	i	-6	25*	-4	i	i	-1.1	-10
CCC1CN1P1(=O)OCC(C)([N+](=O)[O-])CO1 (stereo unspecified)	-5	-1	i	4	.	.	.	.	.	.
CC=C(CC)C1(CCC)C(=O)NC(=S)NC1=O	1	-2	i	-2	.	.	.	.	.	.
CC[n+]1c(/C=C/C=C/c2ccc(N(C)C)cc2)sc2ccccc21	-4	-4	i	-8	25*	-6	40%*	i	-0.93	-1
Oc1c(Cl)c(Cl)c(Cl)c(Cl)c1Cl	7	0	i	5	100*	-8	17%*	i	-0.75	-20
CC(=NCCc1c[nH]c2ccccc12)c1c(O)n(Cc2ccccc2)c(=O)[nH]c1=O	8	0	i	5	25*	-4	i	31%*	-1.2	-2

Screens: PubChem BioAssay, several laboratories
